pEC50, pIC50: −log10 of the molar value.
Experiments:
[1] = molecular target: Muscarinic acetylcholine receptor; test: Inhibition of [3H]oxotremorine-M binding to rat brain membrane Muscarinic acetylcholine receptor
[2] = molecular target: T1, Muscarinic acetylcholine receptor M2 (Rattus norvegicus, UniProt P10980); test: Inhibition of [3H]quinuclidinyl benzilate binding to Muscarinic acetylcholine receptor M2 in rat brain membrane; assay type: cell membranes
T1 sequence (P10980 whole entry): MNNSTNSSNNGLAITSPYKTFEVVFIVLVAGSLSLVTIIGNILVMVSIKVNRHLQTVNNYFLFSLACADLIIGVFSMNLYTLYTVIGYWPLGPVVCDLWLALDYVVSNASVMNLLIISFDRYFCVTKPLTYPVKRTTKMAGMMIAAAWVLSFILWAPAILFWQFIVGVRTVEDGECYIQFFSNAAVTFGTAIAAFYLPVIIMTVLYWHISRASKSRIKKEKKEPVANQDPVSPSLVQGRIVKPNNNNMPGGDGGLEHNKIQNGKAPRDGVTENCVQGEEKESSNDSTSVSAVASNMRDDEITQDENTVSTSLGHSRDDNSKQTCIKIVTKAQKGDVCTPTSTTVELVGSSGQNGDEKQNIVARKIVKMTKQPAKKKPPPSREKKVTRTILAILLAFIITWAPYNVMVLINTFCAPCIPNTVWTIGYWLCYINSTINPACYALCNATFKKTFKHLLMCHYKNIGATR

[3] = molecular target: T2, Muscarinic acetylcholine receptor M1 (Rattus norvegicus, UniProt P08482); test: Inhibition of [3H]pirenzepine binding to rat brain membrane Muscarinic acetylcholine receptor M1
T2 sequence (P08482 whole entry): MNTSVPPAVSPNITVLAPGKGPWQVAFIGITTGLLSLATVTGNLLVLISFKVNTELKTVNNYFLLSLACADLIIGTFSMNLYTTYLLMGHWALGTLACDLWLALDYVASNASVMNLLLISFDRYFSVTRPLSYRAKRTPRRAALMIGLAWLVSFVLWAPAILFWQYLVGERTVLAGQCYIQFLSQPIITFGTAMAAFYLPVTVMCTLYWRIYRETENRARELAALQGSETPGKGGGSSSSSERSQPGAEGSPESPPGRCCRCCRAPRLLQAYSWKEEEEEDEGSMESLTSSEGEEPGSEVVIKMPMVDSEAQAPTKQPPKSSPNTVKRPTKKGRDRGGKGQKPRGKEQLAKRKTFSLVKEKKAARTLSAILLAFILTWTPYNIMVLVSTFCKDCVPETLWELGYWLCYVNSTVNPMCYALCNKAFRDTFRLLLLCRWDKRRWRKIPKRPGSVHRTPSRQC

[4] = M-1 selectivity expressed as M-2/M-1 index (Ki in [3H]-QNB / Ki in [3H]PZ) was determined
How it was run: (§1)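 Ratio of Ki from [3H]QNB binding in rat heart to Ki from [3H]PZ binding in rat brain membranes. Ki = IC50/(1+[L]/Kd) in both. Heart assay: tissue homogenized with an ultraturrax, 4 mg tissue per assay, QNB Kd 9.1 ± 0.7 pM.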

[5] = (§2) Muscarinic agonist index (Ki in [3H]QNB / Ki in [3H]-OXO-M) was determined; assay type: functional
[6] = molecular target: T1, Muscarinic acetylcholine receptor M2; test: Inhibition of [3H]quinuclidinyl benzilate binding to Muscarinic acetylcholine receptor M2 of rat heart
Cavia porcellus [7] = species on record: Cavia porcellus; test: Compound was tested for the antagonistic activity on guinea pig ileum; assay type: functional
How it was run: (§3)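 Isolated ileum preparation, with the agonist EC50 and the antagonist IC50 read from dose-response curves.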

Cavia porcellus [8] = species on record: Cavia porcellus; test: Effective concentration of compound for the agonistic activity on guinea pig ileum; assay type: functional; how it was run: as §3
[9] = M-1 selectivity expressed as M-2/M-1 index (Ki in [3H]QNB / Ki in [3H]-PZ) was determined; assay type: functional; how it was run: as §1
Cavia porcellus [10] = species on record: Cavia porcellus; test: Compound was tested for the agonistic activity on guinea pig ileum; assay type: functional; how it was run: as §3
[11] = as §2
[12] = molecular target: T1, Muscarinic acetylcholine receptor M2; test: Compound was tested for the inhibition of [3H]quinuclidinyl benzilate binding to Muscarinic acetylcholine receptor M2 in rat brain membrane; assay type: cell membranes

## CCOC(=O)C1=CCC[S+](C)C1.[Cl-] (configuration not stated)
[1]
  IC50: 0.0092 µM
[2]
  pIC50: 4.66
[3]
  pIC50: 6.40
[4]
  Ratio: 1.2
[5]
  M-agonist index: 387
[6]
  pIC50: 5.41

## Cn1oc2c(c1=O)C[S+](C)CC2.[I-] (configuration not stated)
Cavia porcellus [7]
  pIC50: < 5.22
[1]
  IC50: 0.22 µM
[2]
  pIC50: 3.96
[3]
  pIC50: 4.52
[4]
  Ratio: 0.04
Cavia porcellus [8]
  pEC50: 5.03
[5]
  M-agonist index: 81
[6]
  pIC50: 5.00

## COC(=O)C1=CCC[S+](C)C1.[I-] (configuration not stated) [SULFOARECOLINE IODIDE]
[1]
  IC50: 0.0014 µM
[2]
  pIC50: 4.47
[3]
  pIC50: 5.59
[4]
  Ratio: 0.12
[5]
  M-agonist index: 3930
[6]
  pIC50: 5.60

## COc1noc2c1C[S+](C)CC2.[I-] (configuration not stated)
Cavia porcellus [7]
  pIC50: < 6.40
[1]
  IC50: 0.019 µM
[2]
  pIC50: 4.44
[3]
  pIC50: 5.39
[4]
  Ratio: 0.05
Cavia porcellus [8]
  pEC50: 6.08
[5]
  M-agonist index: 307
[6]
  pIC50: 5.80

## CC(C)Oc1noc2c1C[S+](C)CC2.[I-] (configuration not stated)
Cavia porcellus [7]
  pIC50: < 5.52
[1]
  IC50: 0.039 µM
[2]
  pIC50: 5.32
[3]
  pIC50: 6.37
[4]
  Ratio: 0.53
Cavia porcellus [8]
  pEC50: 5.21
[5]
  M-agonist index: 20
[6]
  pIC50: 5.74

## C#CCOc1noc2c1C[S+](C)CC2.[I-] (configuration not stated)
Cavia porcellus [7]
  pIC50: < 6.70
[1]
  IC50: 0.0033 µM
[2]
  pIC50: 5.59
[3]
  pIC50: 6.60
[4]
  Ratio: 0.22
Cavia porcellus [8]
  pEC50: 6.25
[5]
  M-agonist index: 128
[6]
  pIC50: 6.36

## COc1noc2c1CN(C)CC2
Cavia porcellus [7]
  pIC50: < 6.70
[1]
  IC50: 0.028 µM
[2]
  pIC50: 4.42
[3]
  pIC50: 5.19
[9]
  Ratio: 0.31
[6]
  pIC50: 4.80
Cavia porcellus [10]
  pEC50: 6.08
[11]
  M-agonist index: 220

## COc1noc2c1CSCC2
Cavia porcellus [7]
  pIC50: < 4.30
[1]
  IC50: > 1000 µM
[2]
  pIC50: < 3.00
[3]
  pIC50: < 3.00
Cavia porcellus [8]
  pEC50: < 4.30
[6]
  pIC50: < 3.00

## Cn1oc2c(c1=O)CSCC2
Cavia porcellus [7]
  pIC50: < 4.30
[1]
  IC50: > 1000 µM
[2]
  pIC50: < 3.00
[3]
  pIC50: < 3.00
Cavia porcellus [8]
  pEC50: < 4.30
[6]
  pIC50: < 3.00

## COC(=O)C1=CCCN(C)C1 [ARECOLINE]
Cavia porcellus [7]
  pIC50: < 6.00
Cavia porcellus [8]
  pEC50: 6.82

## COc1noc2c1C[N+](C)(C)CC2.[I-]
Cavia porcellus [7]
  pIC50: < 5.52
[1]
  IC50: 0.043 µM
[2]
  pIC50: 4.13
[3]
  pIC50: 5.55
[4]
  Ratio: 0.42
Cavia porcellus [8]
  pEC50: 5.09
[5]
  M-agonist index: 279
[6]
  pIC50: 5.02

## CCOc1noc2c1C[S+](C)CC2.[I-] (configuration not stated)
Cavia porcellus [7]
  pIC50: 4.82
[1]
  IC50: 0.23 µM
[12]
  pIC50: 5.34
[3]
  pIC50: 6.28
[4]
  Ratio: 1.2
Cavia porcellus [8]
  pEC50: < 4.30
[5]
  M-agonist index: 3.3
[6]
  pIC50: 5.31
